Assay results taken from ChEMBL document CHEMBL1141410, “Eremophilane-type sesquiterpene derivatives from the roots of Ligularia lapathifolia” (J Nat Prod, 2007).

Columns and labels:
Assay type in all cases: cell-based
[1] = tested on: CCRF S-180; assay: Cytotoxicity against mouse S180 cells after 48 hrs by MTT colorimetric assay; details: CCRF S-180, 48 h
In short: (§1)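 Cells maintained in RPMI-1640 with 10% heat-inactivated FBS, penicillin and streptomycin at 37 °C, 5% CO2; exponentially growing cells seeded at 1 × 10^5 cells/mL, treated after 24 h at 0.1–100 or 0.15–150 mg/L, six replicate wells per point. After 48 h, MTT added for 4 h at 37 °C, then 10% SDS–0.01 M HCl overnight; A570 read, cytotoxicity % versus untreated cells.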

[2] = Cytotoxicity against human MGC803 cells after 48 hrs by MTT colorimetric assay; details: MGC-803, 48 h; in short: as §1
[3] = tested on: HepG2; assay: Cytotoxicity against human HEPG2 cells after 48 hrs by MTT colorimetric assay; details: HepG2, 48 h; in short: as §1

C/C=C(/C)C(=O)OC1CC[C@@H]2CC(=O)C(C(C)C(=O)OC)=C[C@]2(C)C1C(=O)OC (stereo not given in full)
IC50 [1]: > 100 µM | IC50 [2]: > 100 µM | IC50 [3]: > 100 µM

CO[C@]12C[C@H]3CCC=C4C(=O)O[C@@H](C1=C(C)C(=O)O2)[C@]43C
IC50 [1]: 73.1 µM | IC50 [2]: > 100 µM | IC50 [3]: 12.7 µM

CCO[C@]12C[C@H]3CCC=C4C(=O)O[C@@H](C1=C(C)C(=O)O2)[C@]43C
IC50 [1]: 36.6 µM | IC50 [2]: 53.9 µM | IC50 [3]: 40.5 µM

COC(=O)C1=CCC[C@@H]2CC(C(C)=O)=C[C@]12C
IC50 [1]: 19.9 µM | IC50 [2]: 35.4 µM | IC50 [3]: 46.5 µM

CC1=C2[C@@H]3OC(=O)C4=CCC[C@H](C[C@]2(O)OC1=O)[C@@]43C
IC50 [1]: > 100 µM | IC50 [2]: > 100 µM | IC50 [3]: > 100 µM
